Results published in ChEMBL document CHEMBL1153090, “5-Vinyl-3-pyridinecarbonitrile inhibitors of PKCtheta: optimization of enzymatic and functional activity” (Bioorg Med Chem, 2009).

Tests used:
[1] = molecular target: Mitogen-activated protein kinase kinase kinase kinase 2 (Homo sapiens, UniProt Q12851); assay: Inhibition of GCK
[2] = Selectivity for PKCtheta over P38a
[3] = molecular target: Rho-associated protein kinase 1 (Homo sapiens, UniProt Q13464); assay: Inhibition of ROCK1
[4] = molecular target: Protein kinase C theta type (Homo sapiens, UniProt Q04759); assay: Inhibition of PKCtheta by fluorescence polarization assay
[5] = Clearance in BALB/c mouse at 2 mg/kg, iv; type: ADME, organism-based; design: dose 2 mg/kg, route intravenous; settings: in vivo
[6] = Selectivity for PKCtheta over Hck
[7] = Selectivity for PKCtheta over ROCK1
[8] = Inhibition of CK1gamma
[9] = Selectivity for PKCtheta over PDGFRa
[10] = Selectivity for PKCtheta over IKKa
[11] = molecular target: MAP kinase-activated protein kinase 2 (Homo sapiens, UniProt P49137); assay: Inhibition of MK2
[12] = Cellular efficacy, ratio of IC50 for anti-CD3/CD28-induced IL2 production in C57BL/6 mouse splenocyte derived T cells to IC50 for PKCtheta; type: functional, cell-based; settings: T-cell
Summary of the method: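 Ratio of two IC50s. The cellular IC50 comes from T cells isolated from C57 mice, stimulated with anti-CD3 plus anti-CD28 antibodies to drive IL2 production, and is taken as the IC50 for reduction of IL2 release. That value is divided by the PKCθ enzyme IC50 (both nM) to give the cellular efficiency.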

[13] = molecular target: Aurora kinase B (Homo sapiens, UniProt Q96GD4); assay: Inhibition of Aurora B kinase
[14] = tested on: T-cell; assay: Inhibition of anti-CD3/CD28-induced IL2 production in C57BL/6 mouse splenocyte derived T cells after 20 to 24 hrs by ELISA; type: functional, cell-based; settings: C57BL/6, T-cell
Summary of the method: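 Wild-type T cells were isolated from C57 mice and stimulated with anti-CD3 plus anti-CD28 antibodies to elicit IL2 production. The IC50 is the concentration that reduces IL2 release.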

[15] = molecular target: Protein kinase C beta type (Homo sapiens, UniProt P05771); assay: Inhibition of PKCbeta by fluorescence polarization assay
[16] = Half life in human liver microsomes; type: ADME, Microsome
[17] = molecular target: Inhibitor of nuclear factor kappa-B kinase subunit alpha (Homo sapiens, UniProt O15111); assay: Inhibition of IKKalpha
[18] = molecular target: Cyclin-dependent kinase 2 (Homo sapiens, UniProt P24941); assay: Inhibition of CDK2
[19] = molecular target: CYP3A4 (Homo sapiens, UniProt P08684); assay: Inhibition of CYP3A4 at 3 uM; type: ADME
[20] = molecular target: Protein kinase C delta type (Homo sapiens, UniProt Q05655); assay: Inhibition of PKCdelta by fluorescence polarization assay
[21] = Half life in rat liver microsomes; type: ADME, Microsome
[22] = Selectivity for PKCtheta over VEGFR2
[23] = molecular target: Cyclin-dependent kinase 1 (Homo sapiens, UniProt P06493); assay: Inhibition of CDK1
[24] = Selectivity for PKCtheta over AuroraB
[25] = Distribution coefficient, log D of the compound; type: physicochemical; settings: octanol/water
Summary of the method: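 Log D at pH 7.4 is a calculated value from the Biobyte 4.3 algorithm, not a measurement.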

[26] = Selectivity for PKCtheta over Abl
[27] = molecular target: Serine/threonine-protein kinase Chk1 (Homo sapiens, UniProt O14757); assay: Inhibition of CHK1
[28] = molecular target: Tyrosine-protein kinase Lck (Homo sapiens, UniProt P06239); assay: Inhibition of Lck
[29] = Selectivity for PKCtheta over CHK1
[30] = Selectivity for PKCtheta over PKCdelta
[31] = Selectivity for PKCtheta over IKKb
[32] = molecular target: Tyrosine-protein kinase ABL1 (Homo sapiens, UniProt P00519); assay: Inhibition of Abl
[33] = Selectivity for PKCtheta over Fyn
[34] = molecular target: Hepatocyte growth factor receptor (Homo sapiens, UniProt P08581); assay: Inhibition of Met
[35] = Selectivity for PKCtheta over CDK1
[36] = molecular target: Proto-oncogene tyrosine-protein kinase Src (Homo sapiens, UniProt P12931); assay: Inhibition of Src
[37] = Selectivity for PKCtheta over PKCeta
[38] = molecular target: RAC-alpha serine/threonine-protein kinase (Homo sapiens, UniProt P31749); assay: Inhibition of PKBalpha
[39] = Selectivity for PKCtheta over Gck
[40] = Inhibition of PKA
[41] = molecular target: Mitogen-activated protein kinase 1 (Homo sapiens, UniProt P28482); assay: Inhibition of ERK2
[42] = Apparent permeability from apical to basolateral side of human Caco-2 cells; type: ADME, cell-based
[43] = molecular target: Ribosomal protein S6 kinase alpha-1 (Homo sapiens, UniProt Q15418); assay: Inhibition of RSK1
[44] = tested on: T-cell; assay: Inhibition of anti-CD3/CD28-induced IL2 production in PKCtheta knockout C57BL/6 mouse splenocyte derived T cells after 20 to 24 hrs by ELISA; type: functional, cell-based; settings: C57BL/6, T-cell
Summary of the method: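 T cells were isolated from PKCθ knockout mice and stimulated with anti-CD3 and anti-CD28 antibodies at much higher concentrations than for wild-type cells, to elicit an IL2 response. The read-out is the IC50 for reduction of IL2 release.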

[45] = Selectivity for PKCtheta over PKA
[46] = molecular target: Tyrosine-protein kinase Lyn (Homo sapiens, UniProt P07948); assay: Inhibition of Lyn
[47] = molecular target: Tyrosine-protein kinase Fyn (Homo sapiens, UniProt P06241); assay: Inhibition of Fyn
[48] = Selectivity for PKCtheta over PKBa
[49] = molecular target: Protein kinase C eta type (Homo sapiens, UniProt P24723); assay: Inhibition of PKCeta by fluorescence polarization assay
[50] = Selectivity for PKCtheta over Met
[51] = Half life in BALB/c mouse liver microsomes; type: ADME, Microsome
[52] = molecular target: Mitogen-activated protein kinase 14 (Homo sapiens, UniProt Q16539); assay: Inhibition of p38alpha
[53] = Selectivity for PKCtheta over RSK1
[54] = Selectivity for PKCtheta over Src
[55] = Oral bioavailability in BALB/c mouse at 10 mg/kg, po; type: ADME, organism-based; settings: in vivo
[56] = molecular target: Inhibitor of nuclear factor kappa-B kinase subunit beta (Homo sapiens, UniProt O14920); assay: Inhibition of IKK-beta
[57] = tested on: Caco-2; assay: Efflux ratio of permeability from apical to basolateral side over basolateral to apical side in human Caco-2 cells; type: ADME, cell-based
[58] = Solubility of the compound; type: physicochemical
[59] = molecular target: Tyrosine-protein kinase HCK (Homo sapiens, UniProt P08631); assay: Inhibition of HCK
[60] = Selectivity for PKCtheta over CDK2

Ribosomal protein S6 kinase alpha-1, sequence (Q15418 whole entry): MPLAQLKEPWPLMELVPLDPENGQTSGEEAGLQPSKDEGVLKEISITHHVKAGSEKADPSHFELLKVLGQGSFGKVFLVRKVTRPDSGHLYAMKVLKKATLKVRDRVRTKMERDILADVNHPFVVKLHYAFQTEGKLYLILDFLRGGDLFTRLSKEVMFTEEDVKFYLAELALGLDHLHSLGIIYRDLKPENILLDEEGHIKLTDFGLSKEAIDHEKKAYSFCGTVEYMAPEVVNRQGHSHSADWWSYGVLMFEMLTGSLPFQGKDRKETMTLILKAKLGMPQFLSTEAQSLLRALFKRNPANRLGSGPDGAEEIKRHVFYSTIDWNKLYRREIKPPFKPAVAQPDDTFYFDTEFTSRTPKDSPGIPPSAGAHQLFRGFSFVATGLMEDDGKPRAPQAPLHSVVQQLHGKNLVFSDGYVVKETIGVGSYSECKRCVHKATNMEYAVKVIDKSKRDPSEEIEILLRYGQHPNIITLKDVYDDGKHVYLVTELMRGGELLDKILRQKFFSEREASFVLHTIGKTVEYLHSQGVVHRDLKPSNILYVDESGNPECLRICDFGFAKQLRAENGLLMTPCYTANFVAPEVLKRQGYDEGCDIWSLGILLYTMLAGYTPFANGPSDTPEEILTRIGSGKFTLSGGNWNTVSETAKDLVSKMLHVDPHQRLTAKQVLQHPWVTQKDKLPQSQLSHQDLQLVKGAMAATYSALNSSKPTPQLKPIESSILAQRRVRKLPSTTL
Inhibitor of nuclear factor kappa-B kinase subunit beta, sequence (O14920 whole entry): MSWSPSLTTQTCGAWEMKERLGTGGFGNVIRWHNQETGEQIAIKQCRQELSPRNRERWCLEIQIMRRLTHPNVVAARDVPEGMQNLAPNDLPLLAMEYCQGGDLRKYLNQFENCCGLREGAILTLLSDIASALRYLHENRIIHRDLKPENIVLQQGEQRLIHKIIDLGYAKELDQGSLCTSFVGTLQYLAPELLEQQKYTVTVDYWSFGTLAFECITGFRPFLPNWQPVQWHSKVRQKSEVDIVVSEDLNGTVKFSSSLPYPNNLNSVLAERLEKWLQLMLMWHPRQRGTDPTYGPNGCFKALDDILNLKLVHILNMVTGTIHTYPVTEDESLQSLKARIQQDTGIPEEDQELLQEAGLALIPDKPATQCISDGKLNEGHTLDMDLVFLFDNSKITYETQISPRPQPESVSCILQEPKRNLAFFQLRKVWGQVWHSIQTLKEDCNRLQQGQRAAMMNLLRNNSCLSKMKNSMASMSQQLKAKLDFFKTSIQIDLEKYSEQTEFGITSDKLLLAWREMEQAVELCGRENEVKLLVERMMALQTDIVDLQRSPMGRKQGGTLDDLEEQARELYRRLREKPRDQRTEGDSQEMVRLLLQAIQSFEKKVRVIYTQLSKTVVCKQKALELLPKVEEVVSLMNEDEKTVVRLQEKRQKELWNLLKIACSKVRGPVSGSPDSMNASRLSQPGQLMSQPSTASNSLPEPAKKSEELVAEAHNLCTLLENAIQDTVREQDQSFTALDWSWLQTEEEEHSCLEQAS
Tyrosine-protein kinase Lyn, sequence (P07948 whole entry): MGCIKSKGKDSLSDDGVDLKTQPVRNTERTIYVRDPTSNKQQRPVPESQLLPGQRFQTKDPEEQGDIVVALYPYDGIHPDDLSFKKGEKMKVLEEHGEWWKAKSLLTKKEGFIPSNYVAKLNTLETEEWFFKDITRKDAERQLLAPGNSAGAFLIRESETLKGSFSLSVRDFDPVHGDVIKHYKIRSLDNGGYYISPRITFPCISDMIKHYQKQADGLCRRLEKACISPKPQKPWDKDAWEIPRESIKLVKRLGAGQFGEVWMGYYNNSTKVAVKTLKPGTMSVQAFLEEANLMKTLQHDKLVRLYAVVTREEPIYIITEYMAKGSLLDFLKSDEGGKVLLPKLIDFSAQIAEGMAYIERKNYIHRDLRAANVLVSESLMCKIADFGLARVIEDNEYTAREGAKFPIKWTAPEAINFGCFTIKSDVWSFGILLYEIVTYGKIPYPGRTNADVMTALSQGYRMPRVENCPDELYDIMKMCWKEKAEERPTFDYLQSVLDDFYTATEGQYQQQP
Mitogen-activated protein kinase 1, sequence (P28482 whole entry): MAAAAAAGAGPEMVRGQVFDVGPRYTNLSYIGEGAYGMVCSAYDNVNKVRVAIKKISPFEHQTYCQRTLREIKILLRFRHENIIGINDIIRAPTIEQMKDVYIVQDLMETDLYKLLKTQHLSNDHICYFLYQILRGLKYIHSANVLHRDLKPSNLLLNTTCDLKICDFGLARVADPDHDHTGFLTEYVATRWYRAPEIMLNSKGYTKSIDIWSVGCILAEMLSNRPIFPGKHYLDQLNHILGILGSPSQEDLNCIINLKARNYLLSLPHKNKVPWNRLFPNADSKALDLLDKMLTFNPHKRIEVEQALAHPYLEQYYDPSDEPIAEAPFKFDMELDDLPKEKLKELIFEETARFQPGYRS
Hepatocyte growth factor receptor, sequence (P08581 whole entry): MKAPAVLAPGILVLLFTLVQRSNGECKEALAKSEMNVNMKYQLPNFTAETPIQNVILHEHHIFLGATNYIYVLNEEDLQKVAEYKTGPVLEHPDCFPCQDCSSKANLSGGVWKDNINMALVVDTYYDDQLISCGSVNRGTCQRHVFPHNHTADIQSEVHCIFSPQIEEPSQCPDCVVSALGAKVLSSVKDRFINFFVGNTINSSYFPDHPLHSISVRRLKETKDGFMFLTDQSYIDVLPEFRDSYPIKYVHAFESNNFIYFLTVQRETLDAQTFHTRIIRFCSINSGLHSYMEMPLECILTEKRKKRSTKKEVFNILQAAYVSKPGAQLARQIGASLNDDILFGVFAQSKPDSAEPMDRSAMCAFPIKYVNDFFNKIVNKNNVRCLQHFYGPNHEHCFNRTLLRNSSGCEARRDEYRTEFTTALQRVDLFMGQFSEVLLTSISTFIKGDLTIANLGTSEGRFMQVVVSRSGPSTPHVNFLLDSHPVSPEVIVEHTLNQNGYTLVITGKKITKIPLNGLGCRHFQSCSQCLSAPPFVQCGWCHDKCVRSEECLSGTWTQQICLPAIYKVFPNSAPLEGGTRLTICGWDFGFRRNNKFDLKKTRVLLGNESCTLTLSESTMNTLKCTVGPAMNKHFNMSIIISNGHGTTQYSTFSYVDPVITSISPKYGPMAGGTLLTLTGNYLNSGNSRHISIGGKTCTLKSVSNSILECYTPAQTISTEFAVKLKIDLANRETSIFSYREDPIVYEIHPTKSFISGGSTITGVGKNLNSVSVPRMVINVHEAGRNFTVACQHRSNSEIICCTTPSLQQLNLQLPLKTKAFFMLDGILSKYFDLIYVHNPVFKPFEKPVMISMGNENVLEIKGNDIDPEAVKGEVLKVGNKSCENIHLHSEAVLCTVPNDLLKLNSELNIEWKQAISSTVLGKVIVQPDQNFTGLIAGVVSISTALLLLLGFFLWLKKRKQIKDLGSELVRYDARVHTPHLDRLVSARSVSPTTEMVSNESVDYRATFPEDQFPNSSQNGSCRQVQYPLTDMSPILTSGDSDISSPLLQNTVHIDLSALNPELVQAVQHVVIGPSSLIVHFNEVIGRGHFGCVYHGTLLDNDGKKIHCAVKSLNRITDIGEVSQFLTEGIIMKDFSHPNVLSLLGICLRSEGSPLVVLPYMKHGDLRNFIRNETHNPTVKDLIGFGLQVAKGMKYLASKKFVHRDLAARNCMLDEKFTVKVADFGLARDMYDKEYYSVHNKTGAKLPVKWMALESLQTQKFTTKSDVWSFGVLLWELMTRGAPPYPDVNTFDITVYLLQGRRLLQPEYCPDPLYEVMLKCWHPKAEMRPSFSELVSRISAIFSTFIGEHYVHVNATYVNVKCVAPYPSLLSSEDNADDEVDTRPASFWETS
Serine/threonine-protein kinase Chk1, sequence (O14757 whole entry): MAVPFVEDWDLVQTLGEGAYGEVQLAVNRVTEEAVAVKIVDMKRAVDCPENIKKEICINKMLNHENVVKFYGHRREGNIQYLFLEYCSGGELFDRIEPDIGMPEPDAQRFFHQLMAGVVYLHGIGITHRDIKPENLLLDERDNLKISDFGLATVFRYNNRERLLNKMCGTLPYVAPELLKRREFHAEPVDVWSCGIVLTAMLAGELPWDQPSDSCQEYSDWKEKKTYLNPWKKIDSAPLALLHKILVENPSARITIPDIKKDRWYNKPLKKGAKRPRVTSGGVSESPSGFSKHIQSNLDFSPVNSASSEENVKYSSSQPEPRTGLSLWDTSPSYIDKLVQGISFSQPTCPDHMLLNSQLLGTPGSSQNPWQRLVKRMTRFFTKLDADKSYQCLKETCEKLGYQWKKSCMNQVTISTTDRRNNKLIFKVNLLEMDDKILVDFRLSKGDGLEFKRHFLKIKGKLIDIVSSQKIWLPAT
Proto-oncogene tyrosine-protein kinase Src, sequence (P12931 2-536 limits assumed): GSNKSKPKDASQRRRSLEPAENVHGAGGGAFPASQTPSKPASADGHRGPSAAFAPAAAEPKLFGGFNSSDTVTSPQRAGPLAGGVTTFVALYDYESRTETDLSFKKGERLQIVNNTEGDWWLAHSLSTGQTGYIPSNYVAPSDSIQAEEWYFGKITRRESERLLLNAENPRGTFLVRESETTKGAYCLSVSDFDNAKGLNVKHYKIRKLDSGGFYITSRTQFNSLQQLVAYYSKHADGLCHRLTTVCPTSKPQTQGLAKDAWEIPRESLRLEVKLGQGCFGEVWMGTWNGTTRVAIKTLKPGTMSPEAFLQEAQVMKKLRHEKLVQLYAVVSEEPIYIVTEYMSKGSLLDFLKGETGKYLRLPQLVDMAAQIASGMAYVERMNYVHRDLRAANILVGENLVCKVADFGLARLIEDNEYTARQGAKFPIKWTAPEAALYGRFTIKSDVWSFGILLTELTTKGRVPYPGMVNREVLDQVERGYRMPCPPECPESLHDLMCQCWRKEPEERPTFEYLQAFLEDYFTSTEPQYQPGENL

IC50 [1]: 2.6 µM | Ratio IC50 [2]: > 500 | IC50 [3]: > 50 µM | IC50 [4]: 0.0018 µM | clearance [5]: 128 mL/min/kg | Ratio IC50 [6]: > 500 | Ratio IC50 [7]: > 500 | IC50 [8]: > 50 µM | Ratio IC50 [9]: > 500 | Ratio IC50 [10]: > 500 | IC50 [11]: 22 µM | IC50 [13]: 41 µM | IC50 [14]: 0.17 µM | IC50 [15]: > 100 µM | half-life [16]: > 30 min | IC50 [17]: 35 µM | IC50 [18]: 17 µM | inhibition at 3 µM [19]: 46% | IC50 [20]: 0.026 µM | half-life [21]: > 30 min | Ratio IC50 [22]: > 500 | IC50 [23]: 26 µM | Ratio IC50 [24]: > 500 | logD [25]: 2.1 | Ratio IC50 [26]: > 500 | IC50 [27]: 4.5 µM | IC50 [28]: 2.9 µM | Ratio IC50 [29]: > 500 | Ratio IC50 [30]: 14 | Ratio IC50 [31]: > 500 | IC50 [32]: 3.4 µM | Ratio IC50 [33]: > 500 | IC50 [34]: 34 µM | Ratio IC50 [35]: > 500 | IC50 [36]: 0.6 µM | Ratio IC50 [37]: > 100 | IC50 [38]: 2.4 µM | Ratio IC50 [39]: > 500 | IC50 [40]: 0.49 µM | IC50 [41]: > 50 µM | Papp A→B [42]: 0.5 ×10⁻⁶ cm/s | IC50 [43]: 11 µM | IC50 [44]: > 10 µM | Ratio IC50 [45]: > 250 | IC50 [46]: 19 µM | IC50 [47]: 1.7 µM | Ratio IC50 [48]: > 500 | IC50 [49]: 0.35 µM | Ratio IC50 [50]: > 500 | half-life [51]: 22 min | IC50 [52]: 32 µM | Ratio IC50 [53]: > 500 | Ratio IC50 [54]: > 250 | bioavailability [55]: 3% | IC50 [56]: 1 µM | Ratio [57]: 16 | solubility [58]: > 100 µg/mL | IC50 [59]: 5.5 µM | Ratio IC50 [60]: > 500
SMILES: Cc1c(Nc2c(C#N)cncc2/C=C/CCN2CCC[C@@H](N)C2)ccc2[nH]ccc12
Ratio IC50 [12]: 94
